20 compounds from ChEMBL document CHEMBL4339251, “Prenylated Bibenzyls from the Chinese Liverwort Radula constricta and Their Mitochondria-Derived Paraptotic Cytotoxic Activities” (J Nat Prod, 2019) can be followed below.

Broadly, the pIC50 is the IC50 on a negative log10 scale, so that one unit is a factor of ten.

Common to all, as to format: functional, cell-based
For one assay, the system named is HepG2. The assay can be described thus: Cytotoxicity in human HepG2 cells assessed as reduction in cell viability incubated for 48 hrs by MTT assay. The note with it: HepG2, 48 h. The essentials:
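MTT viability. Cells were seeded in 96-well plates overnight and exposed to a range of concentrations. MTT (5 mg/mL) was added for 4 h, formazan was dissolved in DMSO and absorbance read at 570 nm. Three independent experiments.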
Background: Tetrazolium dyes change colour on reduction, which living cells bring about.

Assay [1] concerns A549. Briefly: Cytotoxicity in human A549 cells assessed as reduction in cell viability incubated for 48 hrs by MTT assay. The note with it: A549, 48 h. Put shortly:
(§1)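 MTT viability. U251 and NCI-H1299 were grown in DMEM, the other lines in RPMI 1640, each with 10% FBS, penicillin and streptomycin, at 37 °C in 5% CO2. Cells were seeded in 96-well plates overnight and exposed to a range of concentrations. MTT (5 mg/mL) was added for 4 h, formazan was dissolved in DMSO and absorbance read at 570 nm. Three independent experiments.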

The test system of another assay is NCI-H1299. Briefly: Cytotoxicity in human NCI-H1299 cells assessed as reduction in cell viability incubated for 48 hrs by MTT assay. The note with it: NCI-H1299, 48 h. The essentials: as §1
The subject of a further assay is SMMC-7721. Briefly: Cytotoxicity in human SMMC7721 cells assessed as reduction in cell viability incubated for 48 hrs by MTT assay. The settings on record: SMMC-7721, 48 h. Put shortly:
as §1

The next assay relates to MCF7. The assay can be described thus: Cytotoxicity in human MCF7 cells assessed as reduction in cell viability incubated for 48 hrs by MTT assay. The settings on record: MCF7, 48 h. The essentials: as §1
The subject of a further assay is U-251. The assay can be described thus: Cytotoxicity in human U251 cells assessed as reduction in cell viability incubated for 48 hrs by MTT assay. The note with it: U-251, 48 h. The essentials:
as §1

In the next assay the test system is SW-620. The assay can be described thus: Cytotoxicity in human SW620 cells assessed as reduction in cell viability incubated for 48 hrs by MTT assay. The settings on record: SW-620, 48 h. Put shortly:
as §1

In the next assay the test system is HT-29. The assay can be described thus: Cytotoxicity in human HT-29 cells assessed as reduction in cell viability incubated for 48 hrs by MTT assay. The note with it: HT-29, 48 h. Put shortly: as §1
The next assay has as its system KB. The assay can be described thus: Cytotoxicity in human KB cells assessed as reduction in cell viability incubated for 48 hrs by MTT assay. The essentials:
as §1

The subject of assay [2] is A549. Briefly: Induction of cytoplasmic vacuolization in human A549 cells.

pIC50: −log10 of the molar value. Counter-ions that a name gives are not always drawn. Calls of active or inactive are those of the source. The rule behind the calls is not given here.

Take `CC1=CC(=O)c2c(O)cc(CCc3ccccc3O)cc2OC1`: the pIC50 with HepG2, in the assay on A549 [1], in the assay on NCI-H1299, in the assay with SMMC-7721, in the assay with MCF7 and in the assay with U-251 was less than 4.40 each time. Further, the negative logarithm of the IC50 (pIC50) in the assay on SW-620, in the assay with HT-29 and in the assay with KB was less than 4.40 in each case.

On to `CC(C)=CCC/C(C)=C/Cc1c(O)cc(O)cc1CCc1ccccc1`, for which the pIC50 in the assay with HepG2 was 4.44; in the assay with A549 [1], less than 4.40; with NCI-H1299, less than 4.40; in the assay with SMMC-7721 it was 4.61; in the assay with MCF7, less than 4.40; in the assay with U-251 it was 5.03. Besides, the values for the pIC50 with SW-620, in the assay with HT-29 and in the assay on KB were 4.59, less than 4.40 and 4.59, respectively.

As to `CC1(C)CCc2c(CCc3ccccc3)cc(O)cc2O1`, the pIC50 with HepG2, in the assay with A549 [1], in the assay with NCI-H1299, in the assay with SMMC-7721, in the assay on MCF7 and with U-251 was less than 4.40 throughout. In addition, the pIC50 in the assay with SW-620, with HT-29 and in the assay on KB was less than 4.40 throughout. In the assay with A549 [2], the result was Active.

As for `COc1cc(CCc2ccccc2)c2c(c1)OC(C)(C)CC2`, the pIC50 is less than 4.40 in the assay with HepG2; less than 4.40 in the assay with A549 [1]; less than 4.40 with NCI-H1299; less than 4.40 with SMMC-7721; less than 4.40 in the assay on MCF7; 4.58 in the assay on U-251. Also, the pIC50 in the assay on SW-620, in the assay with HT-29 and in the assay on KB was less than 4.40 in each case.

For the compound `COC(=O)c1c(CCc2ccccc2)cc2c(c1O)CC(O)C(C)(C)O2` (racemic), the pIC50 with HepG2, in the assay on A549 [1], with NCI-H1299, with SMMC-7721, in the assay on MCF7 and in the assay with U-251 was less than 4.40 in each case. For the same compound, the pIC50 in the assay on SW-620, with HT-29 and in the assay with KB was less than 4.40 each time.

Take `COC(=O)c1c(CCc2ccccc2)cc2c(c1O)CC(C(C)(C)O)O2` (racemic): the pIC50 with HepG2, with A549 [1], with NCI-H1299, in the assay on SMMC-7721, in the assay on MCF7 and in the assay with U-251 was less than 4.40 each time. The pIC50 in the assay on SW-620, with HT-29 and with KB was less than 4.40 each time.

For `CC(C)=CCC[C@@]1(C)C=Cc2c(CCc3ccccc3)cc(O)cc2O1`, the pIC50 with HepG2 was 4.46; in the assay with A549 [1], less than 4.40; in the assay with NCI-H1299, less than 4.40; in the assay with SMMC-7721, 4.61; in the assay on MCF7, less than 4.40; in the assay with U-251 it was 5.05. In addition, the pIC50 in the assay on SW-620 was 4.73; in the assay with HT-29, less than 4.40; in the assay with KB it was 4.55.

Turning to `COc1cccc2c1C(=O)c1c(O)c3c(c(O)c1C2=O)C[C@@](O)(C(=O)CO)C[C@@H]3O[C@H]1C[C@H](N)[C@H](O)[C@H](C)O1` [DOXORUBICIN HYDROCHLORIDE], the pIC50 is 6.10 with NCI-H1299; 6.10 in the assay with SMMC-7721; 5.54 in the assay on U-251; 5.92 in the assay on SW-620; 5.42 in the assay on HT-29; 5.49 with KB.

For `C=C(C)[C@@H](O)CC/C(C)=C/Cc1c(O)cc(O)cc1CCc1ccccc1`, the pIC50 in the assay with HepG2 is 4.65; in the assay with A549 [1], 4.59; with NCI-H1299 it was less than 4.40; in the assay with SMMC-7721, 4.53; in the assay on MCF7, 4.54; in the assay on U-251 it was less than 4.40. The values for the pIC50 in the assay on SW-620, with HT-29 and with KB were 4.71, 4.54 and 4.76, respectively. Besides, in the assay on A549 [2], the result was Active.

Take `CC1(C)[C@@H]2c3c(CCc4ccccc4)cc(O)cc3O[C@]3(C)CC[C@H]1[C@H]23`: the pIC50 in the assay with HepG2 was 4.88; in the assay with A549 [1], 5.01; in the assay on NCI-H1299, 5.12; with SMMC-7721 it was 4.87; with MCF7, 4.70; in the assay on U-251, 4.59. The pIC50 in the assay with SW-620 is 4.98; with HT-29, less than 5.00; in the assay with KB, 4.80. For the same compound, the result in the assay on A549 [2] was Active.

With `O=C1C=Cc2c(O)cc(CCc3ccccc3O)cc2OC1`, the negative logarithm of the IC50 (pIC50) in the assay on HepG2 is less than 4.40; with A549 [1], less than 4.40; with NCI-H1299, less than 4.40; in the assay with SMMC-7721, 4.83; with MCF7, 4.48; in the assay on U-251, 4.66. Further, the pIC50 in the assay with SW-620 was 4.86; with HT-29 it was less than 4.40; in the assay on KB it was less than 4.40.

In the case of `C=C(CCC=C(C)C)[C@H](O)Cc1c(O)cc(O)cc1CCc1ccccc1`, the pIC50 in the assay on HepG2 is 4.69; in the assay with A549 [1] it was 4.59; in the assay with NCI-H1299, less than 4.40; with SMMC-7721, 4.80; with MCF7 it was 4.73; in the assay with U-251, 5.04. For the same compound, the results for the pIC50 in the assay with SW-620, in the assay with HT-29 and in the assay with KB were 4.82, 4.70 and 4.77, respectively.

Turning to `CC1=CCc2c(O)cc(CCc3ccccc3O)cc2OC1`, the pIC50 in the assay on HepG2 was 4.55; in the assay on A549 [1] it was 4.54; with NCI-H1299, less than 4.40; in the assay with SMMC-7721, 4.40; in the assay on MCF7, less than 4.40; in the assay with U-251, 4.41. The pIC50 with SW-620 was less than 4.40; in the assay with HT-29, 4.61; with KB it was less than 4.40. Also, the outcome with A549 [2] was Active.

`CC(C)(O)[C@H]1CC[C@@]2(C)Oc3cc(O)cc(CCc4ccccc4)c3[C@@H]1[C@H]2O`: the pIC50 in the assay with HepG2, in the assay with A549 [1], in the assay on NCI-H1299, with SMMC-7721, in the assay on MCF7 and in the assay with U-251 was less than 4.40 each time. In addition, the pIC50 with SW-620, in the assay on HT-29 and in the assay with KB was less than 4.40 throughout.

Turning to `CC(C)=CCCC(C)(O)CCc1c(O)cc(O)cc1CCc1ccccc1` (racemic), the pIC50 in the assay with HepG2 was less than 4.40; in the assay with A549 [1], less than 4.40; with NCI-H1299, less than 4.40; in the assay with SMMC-7721 it was 4.41; in the assay with MCF7, less than 4.40; with U-251, 4.44. Besides, the pIC50 in the assay with SW-620 was less than 4.40; in the assay with HT-29 it was less than 4.40; in the assay with KB, 4.53.

Regarding `COC(=O)c1c(CCc2ccccc2)cc(O)c2c1OC(C)(C)C(O)C2` (racemic), the pIC50 in the assay with HepG2, in the assay on A549 [1], with NCI-H1299, with SMMC-7721, with MCF7 and in the assay with U-251 was less than 4.40 in each case. Further, the pIC50 in the assay with SW-620, in the assay on HT-29 and with KB was less than 4.40 throughout.

Take `C=C(C)C(O)Cc1c(O)cc(CCc2ccccc2)c(C(=O)OC)c1O` (racemic): the pIC50 with HepG2 is 4.46; in the assay on A549 [1], 4.44; in the assay on NCI-H1299, less than 4.40; with SMMC-7721, 5.05; in the assay with MCF7 it was 4.42; in the assay with U-251, 5.06. Further, the values for the pIC50 with SW-620, with HT-29 and with KB were 4.65, 4.53 and less than 4.40, respectively.

In the case of `CC(C)=CCCC1(C)Oc2cc(O)cc(CCc3ccccc3)c2CC1O` (racemic), the pIC50 in the assay with HepG2, in the assay with A549 [1], in the assay on NCI-H1299, in the assay with SMMC-7721, in the assay on MCF7 and with U-251 was less than 4.40 in each case. The pIC50 with SW-620, in the assay on HT-29 and in the assay with KB was less than 4.40 throughout.

As to `CC1=CCc2c(O)cc(CCc3ccccc3)cc2OC1`, the pIC50 with HepG2, in the assay on A549 [1], with NCI-H1299, in the assay on SMMC-7721, with MCF7 and in the assay with U-251 was less than 4.40 throughout. Besides, the pIC50 in the assay on SW-620, in the assay on HT-29 and in the assay with KB was less than 4.40 in each case.

With `C=C(C)[C@H]1CC[C@@]2(C)Oc3cc(O)cc(CCc4ccccc4)c3[C@@H]1[C@H]2O`, the pIC50 with HepG2 was 4.50; in the assay with A549 [1], 4.55; in the assay with NCI-H1299 it was less than 4.40; in the assay on SMMC-7721 it was 4.55; in the assay on MCF7, 4.43; in the assay on U-251, 4.84. Further, the pIC50 is 4.67 in the assay on SW-620, 4.45 in the assay with HT-29 and 4.42 in the assay with KB.
